Rows were chosen to be rich in hits. Some 3.2% of all compounds tested hit in one or more screens of this group.
JMJD2C inh = human JMJD2C demethylase inhibition; GST-JMJD2C(1-420) H3K9me3 demethylation, DELFIA europium; Q9H3R0; inhibition, % at 2.35 µM; 330,000 tested, 0.069% active;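 active = more than half of a compound's replicate wells show inhibition beyond 50%, single wells judged on their own value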;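 note: signal counts dimethyl H3K9 product captured on neutravidin plate; 0% = median of DMSO wells and 100% = 0.3 times that DMSO median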
Target sequence (Q9H3R0 1-420 limits assumed): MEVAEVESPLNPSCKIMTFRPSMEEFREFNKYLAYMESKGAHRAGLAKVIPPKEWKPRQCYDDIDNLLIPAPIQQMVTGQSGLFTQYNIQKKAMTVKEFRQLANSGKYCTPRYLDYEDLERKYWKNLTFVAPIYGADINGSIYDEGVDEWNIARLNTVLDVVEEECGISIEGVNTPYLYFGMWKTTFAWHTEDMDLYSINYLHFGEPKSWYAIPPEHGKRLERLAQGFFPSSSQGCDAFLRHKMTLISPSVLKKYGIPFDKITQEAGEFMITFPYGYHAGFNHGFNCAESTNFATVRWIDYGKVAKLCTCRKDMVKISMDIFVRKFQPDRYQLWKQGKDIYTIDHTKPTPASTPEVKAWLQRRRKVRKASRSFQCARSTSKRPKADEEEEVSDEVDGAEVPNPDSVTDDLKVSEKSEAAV
DAX1 inh-1 = inhibitors of human orphan nuclear receptor DAX1 (NR0B1); P51843; HEK293 Gal4-DAX1 luciferase reporter, luminescence; inhibition, % at 6.75 µM; 340,000 tested, 0.99% active;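 active = inhibition above the mean over all tested compounds plus 3 SD, cut at about 4.2% in these data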;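 note: 0% = DAX1-transfected cells with DMSO and 100% = empty-vector control cells with DMSO; inhibition shows as a rise in luminescence from relieved DAX1 repression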
DAX1 inh-2 = blocks DAX1 repression of SF-1 activated StAR promoter; inhibition, % at 6.8 µM; HEK293T StAR-luciferase reporter, SF-1/DAX-1 repression relief; 370,000 tested, 1.1% active;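 active = inhibition above the mean over all tested compounds plus 3 SD, cut at about 3.6% in these data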;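 note: 0% = DAX-1 cells with DMSO and 100% = cells lacking DAX-1 with DMSO; higher inhibition means more luminescence from relief of DAX-1 repression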
SMARCA2 activ = increases SMARCA2 function in MMTV reporter cells; MG213 cells, MMTV-luciferase reporter, dexamethasone, overnight; activation, % at 9.1 µM; 370,000 tested, 1% active; AID 652017; in the data active = activation above about 7.8%;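 note: 0% = vehicle wells and 100% = reference activator wells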
NR2E3 ag-1 = activates human photoreceptor nuclear receptor NR2E3. Q9Y5X4. GST-NR2E3/biotin-RetCOR TR-FRET, 1536-well. inhibition of corepressor binding, % at 4.78 µM. 320,000 tested, 0.12% active. AID 2300;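 active = percent inhibition above the cutoff of mean plus 3 SD of all tested compounds, set per screening campaign, cut at about 20% in these data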;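 note: 0% = DMSO wells and 100% = biotin wells as full block of FRET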
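Material: NR2E3–RetCOR corepressor complex / Incubation: Compound–protein incubation for 5 h at 4 °C / Dosing: compound at 4.8 µM, single dose / Detection: time-resolved FRET / Benchmarks: high control biotin, low control 0.6% DMSO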
NR2E3 ag-2 = human photoreceptor-specific nuclear receptor agonism | AID 602229 | inhibition of corepressor binding, % at 3.98 µM | 360,000 tested, 0.35% active | Q9Y5X4 | CHO-S Gal4-NCOR/VP16-NR2E3 two-hybrid, luciferase;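 active = inhibition above the mean of all tested compounds plus 3 SD, cut at about 70% in these data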;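 note: 0% = DMSO with NR2E3 transfected cells and 100% = cells lacking NR2E3 construct; higher means lower luciferase signal from less NR2E3 corepressor binding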
SMARCA2 act conf = SMARCA2 activation, confirmation screen; AID 652260; 3,500 tested, 30% active; shares compounds with SMARCA2 activ; MG213 cells, MMTV-luciferase with dexamethasone, luminescence, overnight; MG213 cells expressing E1A, Rb sequestered; DMSO wells 0%, reference activator 100%; activation, % at 9.1 µM;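 active = activation above its plate's cutoff, the mean activation of tested wells plus 3 SD, cut at about 7.9% in these data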
GAL4-VP16 Luc = counter-screen for SMARCA2 activators: GAL4-VP16 luciferase reporter activation; AID 686939; activation, % at 9.1 µM; shares compounds with SMARCA2 activ; 3,500 tested, 41% active; HEK293 GAL4-VP16 pG5luc reporter, luciferase luminescence; scaled: DMSO wells 0%, SAHA wells 100%;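 active = activation above the solvent-only control well mean plus 3 SD, averaged across control plates, cut at about 5.2% in these data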
The depositor's hits bear a star; nt = no result shown.

SMILES	JMJD2C inh	DAX1 inh-1	DAX1 inh-2	SMARCA2 activ	NR2E3 ag-1	NR2E3 ag-2	SMARCA2 act conf	GAL4-VP16 Luc
CC(=Nc1ccc(C)cc1C)c1sc2ccccc2c1O	-0.6	5.8*	4.2*	15.2*	5.3	-124.0	1.6	10.5*
Cc1ccccc1N=Nc1ccc(O)c2ncccc12	12.8	0.0	0.6	2.0	0.2	6.2	nt	nt
O=C(CN1C(=O)CSC1=O)Nc1ccccc1N1CCOCC1	-0.7	-1.8	0.2	9.8*	3.3	-21.6	-1.6	-0.2
O=c1cc2[nH]c3ccccc3c(=O)n2nc1-c1ccccc1	14.6	1.5	0.3	8.7*	-3.0	-47.1	9.5*	6.2*
COC1C(CO)OC(n2c3c(Cl)cccc3c3c4c(c5c6cccc(Cl)c6[nH]c5c32)C(=O)NC4=O)C(O)C1O (stereo not drawn)	nt	-1.6	-3.6	10.1*	nt	20.0	22.8*	0.0
COC(=O)Nc1ccc(OCc2ccccc2)cc1	6.6	2.0	2.1	14.1*	4.2	-81.1	17.9*	4.8
Nc1nc2ccc(O)cc2s1	9.3	-1.9	0.1	-0.6	-3.1	14.2	nt	nt
COc1cccc(C(=O)NC(=O)Nc2cc(C)on2)c1	3.4	3.0	2.2	8.4*	-5.1	-87.0	3.8	8.7*
Brc1ccc(/C=N/Nc2nc3ccccc3o2)cc1	-0.2	3.7	1.0	9.2*	-1.1	-160.5	3.2	13.7*
O=C(O)c1cccc(Nc2ccnc(Nc3cccc(C(=O)O)c3)n2)c1	57.0	-3.6	0.9	8.0*	-1.0	-128.2	7.7	2.0
CC(C)NC(=O)N[C@@H]1C[C@@H]2O[C@H](CO)CC[C@@H]2O[C@@H]1CCc1ccc(-c2ccccc2F)cc1	nt	nt	-0.6	-1.1	nt	nt	nt	nt
COCCn1c(=O)[nH]c2cc(C(=O)Nc3nnc(C)s3)ccc21	0.7	0.1	0.6	8.2*	1.3	-14.6	4.4	2.8
O=C(CSc1nnc(NC(=O)c2cccc(F)c2)s1)NCC1CCCO1 (stereo not drawn)	-7.0	0.6	-0.8	-2.2	0.8	-28.1	nt	nt
CCN(CC)C(=O)CSc1nnc(-c2cccs2)o1	nt	nt	1.9	2.5	nt	nt	nt	nt
Cc1ccc(CN2CCCCC(NC(=O)c3ccc(C)cc3)C2=O)cc1 (stereo not drawn)	nt	nt	-1.6	0.0	nt	nt	nt	nt
CC(=O)n1cc(/C=C2/N=C(c3ccccc3)OC2=O)c2ccccc21	-1.5	1.5	0.2	8.2*	-5.5	-19.5	-0.7	1.3
CN(C)CCN(C(=O)/C=C/c1cccs1)c1nc2c(F)cc(F)cc2s1	16.2	1.0	-0.2	23.5*	0.3	20.8	23.1*	-0.1
COc1ccc(Cn2cc(COC(=O)N3CCOCC3)nn2)cc1	nt	nt	0.0	-0.2	nt	nt	nt	nt
CCC(C)N(C(=O)c1ccc(CNC(=O)c2cccc(Br)c2)cc1)C(C)CC (stereo not drawn)	nt	nt	-1.2	-6.2	nt	nt	nt	nt
O=C1c2cccnc2C(=O)N1CO	6.3	1.1	0.2	0.3	-0.1	-3.8	nt	nt
CCCCc1nnc(NC(=O)c2oc3ccc(OC)cc3c2C)s1	-0.3	-0.3	0.7	-2.4	3.0	-47.0	nt	nt
CCCC(=Nc1ccc(N)cc1)C1=C(O)C(C(=O)OC)C(C)(C)CC1=O (stereo not drawn)	-16.9	-0.9	-1.0	8.2*	6.6	1.6	-3.5	3.3

Screens: PubChem, several laboratories
